# Screens deposited in PubChem by several laboratories.
# Many of the other results were omitted from the sample, so hits are more common in it than they were.
# Diaph inh CS: diaphorase inhibition or chemical oxidation counter-screen; diaphorase resazurin-to-resorufin fluorescence, NADH, 16 min; bacterial (C. kluyveri) enzyme, not human; inhibition, % at 20 µM; actives 0.69% (n = 190,000);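 active means primary screen inhibition at 20 µM above a set limit, cut at about 50% in these data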
#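 Test system: bacterial diaphorase enzyme (C. kluyveri); Quantity: 0.14 U/mL diaphorase, enzyme working solution; Times: reaction incubation of 16 min at room temperature; Measured by: fluorescence of resorufin formed from resazurin, Ex 544/Em 590 nm; Benchmarks: positive control minus NADH, DMSO neutral control.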
# Redox H2O2 prof: compounds producing H2O2 with reducing agent – biochemical, NIH compound library profiling, artefact control for MLSCN library redox annotation, primary screen | activation, % at 10 µM | actives 0.03% (n = 200,000) | DTT-dependent redox cycling H2O2, phenol red/HRP absorbance; 100% = 100 µM peroxide control, 0% = buffer | AID 878;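 active means activation of at least 50% relative to the plate's high and low controls in the primary single-dose screen; inactive means activation below 50%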;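 further: compound incubated with DTT at 0.8 mM final as the reducing agent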
# G6PDH CS: inhibits Leuconostoc G6PDH, flagging false hits in G6PDH-based assays | Purified L. mesenteroides G6PDH, diaphorase/resazurin coupled fluorescence, 45 min | inhibition, % at 5 µM | actives 0.12% (n = 200,000) | AID 1020
# Diaph act CS: diaphorase activation or chemical reduction counter-screen. Diaphorase/resazurin coupled assay, resorufin fluorescence, 16 min; hits give high values; 1 = vehicle wells, 0 = NADH-free wells. activation factor at 20 µM. actives 0.005% (n = 190,000). AID 1229;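 active means diaphorase activity raised at least twofold by the compound at 20 µM; inactive means activation factor below 2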
#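 Assay system: Purified diaphorase enzyme from Clostridium kluyveri | Amount: Enzyme 0.07 U/mL final | Dosing: Compound 20 µM once, DMSO 1% | Timing: 16 min reaction at room temperature | Detection: Fluorescence, excitation 544 nm and emission 590 nm | Evaluation: Higher resorufin formation from activation or reduction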
# L major viab: Leishmania major promastigote growth inhibition | Leishmania major promastigotes, resazurin fluorescence viability | inhibition, % at 10 µM | actives 9% (n = 200,000);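 further: promastigotes grown with compound for 44 hours at 28 °C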
# PfG6PD inh: PfG6PD (Plasmodium falciparum) enzyme inhibition; PfGluPho enzyme, NADPH resazurin-diaphorase fluorescence; inhibition, % at 20 µM; actives 0.78% (n = 350,000);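 active means inhibition reaching at least a set limit at 20 µM in the primary screen, cut at about 59% in these data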
# Lmaj promast 1uM: blocks Leishmania major promastigote growth at 1 uM, repeat screen | shares compounds with L major viab | L. major promastigote growth, resazurin fluorescence, 48 h | inhibition, % at 1 µM | actives 13% (n = 1,100);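 active means inhibition above about 50% in both repeat tests, limit read from the data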
# Hits are given with their value; . = inactive; / = no result given. Unless noted, no stated cut-off is given here; in the data, active means inhibition above about 50%; inactive means the rest.
SMILES,Diaph inh CS,Redox H2O2 prof,G6PDH CS,Diaph act CS,L major viab,PfG6PD inh,Lmaj promast 1uM
CC12CCC(O)CC1=CCC1C2CCC2(C)C1CCC21CCC(=O)O1 (stereo not given),.,.,.,.,67.8,.,.
COC(=O)c1ccc(N2CCN(C)CC2)c(NC(=O)c2cccs2)c1,/,/,/,/,/,.,/
O=C(Nc1nc2c(Cl)ccc(Cl)c2s1)C1CC1,/,/,/,/,/,.,/
COc1ccc(OC)c2[nH]c(=O)c(CCNC(=O)c3ccc(S(=O)(=O)N4CCCC4)cc3)cc12,51,.,.,.,67,.,.
COc1ccc(CCC(C)N2CCC(CO)(Cc3ccccc3)CC2)cc1 (stereo not given),/,/,/,/,/,.,/
O=C(Nc1ccc(S(=O)(=O)NC2=NCCCCC2)cc1)c1ccc(Cl)cc1Cl,/,/,/,/,/,.,/
c1ccc(CNc2nc(-c3cccs3)nc3ccccc23)cc1,.,.,.,.,99,.,59
CC(C)C(OC(=O)C1=Cc2ccccc2OC1)C(=O)NCC1CCCO1 (stereo not given),/,/,/,/,/,.,/
Cc1ncc([N+](=O)[O-])n1CCOC(=O)c1cc(Cl)cc(Cl)c1N,.,.,.,.,60.1,.,.
O=C1NC2(CCCCC2)Cc2ccccc21,.,.,.,.,.,.,/
Nc1ccc(Nc2ccccc2N)cc1,.,.,.,.,98.8,.,.
CC1(C)O[C@@H]2[C@H](O1)[C@@H](COS(=O)(=O)O)O[C@H]2n1cc(Br)c(=O)[nH]c1=O,/,/,/,/,/,.,/
CCOC(=O)c1ccc(N2C(=O)Cc3ccccc3C2=O)cc1,/,/,/,/,/,.,/
O=C(N/N=C/c1cc(Cl)ccc1O)c1cccnc1,/,/,/,/,/,.,/
Cc1cc(OC(=O)C(c2ccccc2)c2ccccc2)c([N+](=O)[O-])c(=O)[nH]1,.,.,.,.,58,.,.
Cc1nc2ccccn2c(=O)c1CCN1CCC(C(=O)c2ccc(F)cc2)CC1,.,.,.,.,96.7,.,.
Cc1ccc(N(C(=O)C2CCCC2)C2C=CS(=O)(=O)C2)cc1C (stereo not given),.,.,.,.,56.0,.,.
O=C(Nc1ccc(OCc2ccccc2)cc1)c1ccccc1,.,.,.,.,.,.,/
CC(C)CC(OC(=O)c1ccc(Cl)nc1)C(=O)NC1CCCC1 (stereo not given),/,/,/,/,/,.,/
COC(=O)C1=C(C(=O)OC)SC2(S1)C(C(=O)OC)=C(C(=O)OC)SC1=C2c2cccc(C)c2NC1(C)C,.,.,.,.,100.3,.,.
Cc1nccc(-c2ccc(-n3cnc4ccccc43)cc2)n1,.,.,.,.,62.4,.,.
O=C(CCNS(=O)(=O)c1ccc(F)c(F)c1)NCCN1CCOCC1,/,/,/,/,/,.,/
CN(/C=C/c1c([N+](=O)[O-])c(=O)n(C)c(=O)n1C)c1ccccc1,.,.,.,.,.,.,/
O=C(Nc1cccc(S(=O)(=O)N2CCOCC2)c1)c1cn(-c2ccccc2)nc1-c1ccccc1,.,.,.,.,.,.,/
CN(C)S(=O)(=O)c1cccn1-c1ncc(C(F)(F)F)cc1Cl,.,.,.,.,100,.,.
SMILES,Diaph inh CS,Redox H2O2 prof,G6PDH CS,Diaph act CS,L major viab,PfG6PD inh,Lmaj promast 1uM
C1=CC2CC1CC2CNCc1ccco1 (stereo not given),.,.,.,.,.,.,/
O=C(CCC1CCCN(C(=O)c2ccc3c(c2)OCO3)C1)NCc1ccc(F)c(F)c1 (stereo not given),.,.,.,.,.,.,/
CC(OC(=O)CCc1nc2ccccc2c(=O)[nH]1)C(=O)c1ccc(C(C)(C)C)cc1 (stereo not given),.,.,.,.,53.9,.,.
CC(=O)Oc1c(C)cc(O)c2ccccc12,.,.,50.6,.,82.5,/,.
O=C(NCCc1c[nH]c2ccccc12)/C(=C\c1cccnc1)NC(=O)c1ccco1,.,.,.,.,61.1,.,.
CCOC(=O)c1ccc(N2C(=O)CC(C(=O)OC)=C2C)cc1,.,.,.,.,86,.,.
N#C/C(C(N)=O)=C1/CCCN1Cc1ccccc1,/,/,/,/,/,.,/
COc1ccc(NS(=O)(=O)c2cc(NC(=O)c3nc4nc(C)cc(C)n4n3)ccc2C)cc1,.,.,.,.,72,.,.
COc1ccc(-c2cc(=O)[nH][nH]2)cc1,.,.,.,.,76,.,/
Cc1cc(NC(=O)COC(=O)CNC(=O)c2cccs2)c([N+](=O)[O-])cc1C,/,/,/,/,/,.,/
CCN1CCN(c2cc(SC(C)C)nc(-c3ccc(OC)cc3)n2)CC1,.,.,.,.,100,.,.
CCN(CC)CCCOc1nc(C)nc2c1oc1ccccc12,.,.,.,.,75.5,.,.
COc1ccc(C(=O)O/N=C(\N)Cc2ccc([N+](=O)[O-])cc2)c(OC)c1,/,/,/,/,/,.,/
Cc1ccc(Oc2ccc(-c3nc(N)nc(N)n3)cc2)cc1C,.,.,.,.,99.3,.,.
O=S(=O)(c1ccccc1)c1ncc(C(F)(F)F)cc1Cl,.,.,.,.,72,.,.
CCOC(=O)C1(Cc2ccc(OC)cc2)CCN(C(=O)CN2CCCCC2=O)CC1,.,.,.,.,.,.,/
CCN1C(=O)C(CC(=O)Nc2ccc(Br)cc2)N(CCCc2ccccc2)C1=S (stereo not given),.,.,.,.,92,.,.
CCN(CC)CCNCc1cc(Br)ccc1OCC(=O)NCc1ccccc1,.,.,.,.,.,.,/
O=C(Nc1ccc(Cl)cc1)N1CCOCC1,/,/,/,/,/,.,/
O=C(Cn1cnc2c(nnn2-c2ccccc2)c1=O)N1CCCc2ccccc21,.,.,.,.,53,.,.
Cc1ccc(N2CC(C)Cn3c2nc2c3c(=O)n(CC(=O)OCc3ccccc3)c(=O)n2C)cc1C (stereo not given),.,.,.,.,59.2,.,.
CSc1ccc(OC2CCN(Cc3ccccc3)CC2)cc1,.,.,.,.,94,.,/
CN1CCC(N(C)C(=S)Nc2ccc(F)cc2)CC1,.,.,.,.,.,.,/
NC(=O)c1ccc(NC(=O)CSc2nc3ccccc3c(=O)n2CCCN2CCOCC2)cc1,/,/,/,/,/,.,/
Cc1ccc(S(=O)(=O)O/N=C2/CCCc3occc32)cc1,.,.,.,.,.,.,/
CCOC(=O)C(=Cc1cc(=O)c(OC)co1)C(=O)OCC,.,.,.,.,100,.,101
CC(C)(C)c1cc(CSC(=S)NC2CCS(=O)(=O)C2)c(Br)c(C(C)(C)C)c1 (stereo not given),.,.,.,.,95,.,.
O=Cc1cn(-c2ccccc2)nc1-c1ccc2c(c1)OCCO2,.,.,.,.,96.3,.,.
CN(CCC#N)C(=S)NC(=O)c1ccc(S(=O)(=O)N2CCOCC2)cc1,.,.,.,.,.,.,/
